Assay results reported in ChEMBL document CHEMBL2440094, “Thiazolidinone-peptide hybrids as dengue virus protease inhibitors with antiviral activity in cell culture” (J Med Chem, 2013).
Calls of active or inactive are those of the source. The rule behind the calls is not given here. Square brackets hold non-standard residues; d marks the D form. Peptide text beside a SMILES is read from it. * marks the point of attachment. Nle = CCCC[C@H](N)C(=O)O; Bz = O=C(c1ccccc1)*

System: dengue virus type 2
Assay: Antiviral activity against Dengue virus 2 infected in human Huh-7 cells assessed as inhibition of virus-induced plaque formation at 50 uM after 48
Format: functional, organism-based
Conditions: not given
Procedure, shortened: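 Huh-7 cells seeded in 12-well plates and pretreated with compound (50 μM) for 4 h. Infected for 1 h with dengue reporter virus (MOI 5) in the presence of compound, then medium replaced with compound-containing DMEM. Supernatant harvested at 48 h and filtered. Titer determined by plaque assay on Vero cells. Mean ± SD of three independent experiments.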

| Compound | inhibition |
| --- | --- |
| CCCC[C@H](NC(=O)[C@H](CCCN)NC(=O)[C@H](CCCNC(=N)N)NC(=O)c1ccc(/C=C2\SC(=O)N(Cc3ccccc3)C2=O)cc1)C(N)=O | inactive |
| CCCC[C@H](NC(=O)[C@H](CCCCN)NC(=O)[C@H](CCCNC(=N)N)NC(=O)c1ccc(/C=C2\SC(=O)N(Cc3ccc(Cl)cc3)C2=O)cc1)C(N)=O | inactive |
| CCCC[C@H](NC(=O)[C@H](CCCCN)NC(=O)[C@H](CCCNC(=N)N)NC(=O)c1cccs1)C(N)=O | inactive |
| CCCC[C@H](NC(=O)[C@H](CCCCN)NC(=O)[C@H](CCCNC(=N)N)NC(=O)c1ccc(/C=C(\C#N)C(=O)NC2CC2)cc1)C(N)=O | inactive |

System: Huh-7
Assay: Cytotoxicity against human HuH7 cells at <50 uM after 48 hrs by firefly reporter assay
Format: cell-based
Conditions: huh-7, 48 h
Procedure, shortened: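 Uninfected Huh-7 cells stably expressing firefly luciferase, seeded 5000/well and incubated overnight at 37 °C. Compound added at 1.56–50 μM, plus 100, 200 and 400 μM, then incubated as for infected cells (further 48 h after the 4 h point). Firefly luminescence read with 70 μM luciferin and 2 mM ATP. Mean of three wells as percent of DMSO control.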

| Compound | Activity |
| --- | --- |
| CCCC[C@H](NC(=O)[C@H](CCCCN)NC(=O)[C@H](CCCNC(=N)N)NC(=O)c1ccccc1)C(N)=O (Bz-Arg-Lys-[Nle]-NH2) | Non-toxic |
| CCCC[C@H](NC(=O)[C@H](CCCN)NC(=O)[C@H](CCCNC(=N)N)NC(=O)c1ccc(/C=C2\SC(=O)N(Cc3ccccc3)C2=O)cc1)C(N)=O | Non-toxic |
| CCCC[C@H](NC(=O)[C@H](CCCCN)NC(=O)[C@H](CCCNC(=N)N)NC(=O)c1ccc(/C=C2\SC(=O)N(Cc3ccc(Cl)cc3)C2=O)cc1)C(N)=O | Non-toxic |
| CCCC[C@H](NC(=O)[C@H](CCCCN)NC(=O)[C@H](CCCNC(=N)N)NC(=O)c1cccs1)C(N)=O | Non-toxic |
| CCCC[C@H](NC(=O)[C@H](CCCCN)NC(=O)[C@H](CCCNC(=N)N)NC(=O)c1ccc(/C=C(\C#N)C(=O)NC2CC2)cc1)C(N)=O | Non-toxic |

System: dengue virus type 2
Assay: Antiviral activity against Dengue virus 2 infected in human Huh-7 cells assessed as inhibition of viral replication after 48 hrs by luciferase reporter gene assay
Format: functional, organism-based
Conditions: Huh-7, 48 h
Procedure, shortened: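 Huh-7 cells seeded 5000/well, incubated overnight at 37 °C, then given compound (1.56–50 μM final, 2-fold series in DMEM with 10% FCS). Dengue 2 renilla luciferase reporter virus (MOI 10) added 4 h later. After 48 h at 37 °C, cells lysed and renilla luminescence read with coelenterazine. At least four wells per concentration, expressed relative to DMSO control. EC50 by nonlinear regression.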

| Compound | EC50 [µM] |
| --- | --- |
| CCCC[C@H](NC(=O)[C@H](CCCN)NC(=O)[C@H](CCCNC(=N)N)NC(=O)c1ccc(/C=C2\SC(=O)N(Cc3ccccc3)C2=O)cc1)C(N)=O | 26.8 |
| CCCC[C@H](NC(=O)[C@H](CCCCN)NC(=O)[C@H](CCCNC(=N)N)NC(=O)c1ccc(/C=C2\SC(=O)N(Cc3ccc(Cl)cc3)C2=O)cc1)C(N)=O | 41.1 |

System: not listed separately
Assay: Permeability of the compound by PAMPA
Format: ADME
Conditions: read-out: permeability
Procedure, shortened: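 PAMPA with precoated trilayer lipid/oil/lipid membranes, donor wells holding 200 μM compound in PBS pH 7.4 (2% DMSO final), in triplicate. Incubated 5 h at room temperature. Donor and acceptor concentrations determined by UV plate reader or HPLC-UV against calibration curves. Pe and mass retention R calculated.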

| Compound | Papp [×10⁻⁶ cm/s] |
| --- | --- |
| CCCC[C@H](NC(=O)[C@H](CCCCN)NC(=O)[C@H](CCCNC(=N)N)NC(=O)c1ccc(/C=C2\SC(=O)N(Cc3ccc(Cl)cc3)C2=O)cc1)C(N)=O | 1.11 |
| CCCC[C@H](NC(=O)[C@H](CCCCN)NC(=O)[C@H](CCCNC(=N)N)NC(=O)c1ccc(/C=C(\C#N)C(=O)NC2CC2)cc1)C(N)=O | 1.11 |

System: Dengue virus
Assay: Mixed type inhibition of Dengue virus NS2B-NS3 protease expressed in Escherichia coli BL 21 (DE3) using Abz-Nle-Lys-Arg-Arg-Ser-3-(NO2)Tyr as substrate by Cornish-Bowden plot analysis
Conditions: not given
Procedure, shortened: (§1)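 DEN2 NS2B–NS3 FRET assay run at inhibitor 0–6 μM (prior-series compounds 5–50 μM) and substrate 50, 100, 150 and 200 μM, in triplicate, with inner-filter correction. Ki from Dixon plots (1/v vs [I]) and Ki′ from Cornish-Bowden plots (S/v vs [I]). Inhibition mode assigned from these plots.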

| Compound | inhibition |
| --- | --- |
| CCCC[C@H](NC(=O)[C@H](CCCCN)NC(=O)[C@H](CCCNC(=N)N)NC(=O)c1ccc(/C=C2\SC(=O)N(Cc3ccc(Cl)cc3)C2=O)cc1)C(N)=O | Active |

System: Dengue virus
Assay: Competitive inhibition of Dengue virus NS2B-NS3 protease expressed in Escherichia coli BL 21 (DE3) using Abz-Nle-Lys-Arg-Arg-Ser-3-(NO2)Tyr as substrate by Cornish-Bowden plot analysis
Conditions: not given
Procedure, shortened: as §1

| Compound | inhibition |
| --- | --- |
| CCCC[C@H](NC(=O)[C@H](CCCCN)NC(=O)[C@H](CCCNC(=N)N)NC(=O)c1ccccc1)C(N)=O (Bz-Arg-Lys-[Nle]-NH2) | Active |
| CCCC[C@H](NC(=O)[C@H](CCCCN)NC(=O)[C@H](CCCNC(=N)N)NC(=O)c1cccs1)C(N)=O | Active |
| CCCC[C@H](NC(=O)[C@H](CCCCN)NC(=O)[C@H](CCCNC(=N)N)NC(=O)c1ccc(/C=C(\C#N)C(=O)NC2CC2)cc1)C(N)=O | Active |

System: not listed separately
Assay: Inhibition of Dengue virus NS2B-NS3 protease expressed in Escherichia coli BL 21 (DE3) using Abz-Nle-Lys-Arg-Arg-Ser-3-(NO2)Tyr as substrate assessed as enzyme-substrate-inhibitor complex by Cornish-Bowden plot analysis
Conditions: not given
Procedure, shortened: as §1

| Compound | Ki [µM] |
| --- | --- |
| CCCC[C@H](NC(=O)[C@H](CCCCN)NC(=O)[C@H](CCCNC(=N)N)NC(=O)c1ccccc1)C(N)=O (Bz-Arg-Lys-[Nle]-NH2) | > 50 |
| CCCC[C@H](NC(=O)[C@H](CCCCN)NC(=O)[C@H](CCCNC(=N)N)NC(=O)c1ccc(/C=C2\SC(=O)N(Cc3ccc(Cl)cc3)C2=O)cc1)C(N)=O | 5.4 |
| CCCC[C@H](NC(=O)[C@H](CCCCN)NC(=O)[C@H](CCCNC(=N)N)NC(=O)c1cccs1)C(N)=O | > 50 |
| CCCC[C@H](NC(=O)[C@H](CCCCN)NC(=O)[C@H](CCCNC(=N)N)NC(=O)c1ccc(/C=C(\C#N)C(=O)NC2CC2)cc1)C(N)=O | > 50 |

System: not listed separately
Assay: Inhibition of Dengue virus NS2B-NS3 protease expressed in Escherichia coli BL 21 (DE3) using Abz-Nle-Lys-Arg-Arg-Ser-3-(NO2)Tyr as substrate assessed as enzyme-inhibitor complex by Cornish-Bowden plot analysis
Conditions: in the assay text read “Dixon plot” for “Cornish-Bowden plot”
Procedure, shortened: as §1

| Compound | Ki [µM] |
| --- | --- |
| CCCC[C@H](NC(=O)[C@H](CCCCN)NC(=O)[C@H](CCCNC(=N)N)NC(=O)c1ccccc1)C(N)=O (Bz-Arg-Lys-[Nle]-NH2) | 11.2 |
| CCCC[C@H](NC(=O)[C@H](CCCCN)NC(=O)[C@H](CCCNC(=N)N)NC(=O)c1ccc(/C=C2\SC(=O)N(Cc3ccc(Cl)cc3)C2=O)cc1)C(N)=O | 2.2 |
| CCCC[C@H](NC(=O)[C@H](CCCCN)NC(=O)[C@H](CCCNC(=N)N)NC(=O)c1cccs1)C(N)=O | 14.5 |
| CCCC[C@H](NC(=O)[C@H](CCCCN)NC(=O)[C@H](CCCNC(=N)N)NC(=O)c1ccc(/C=C(\C#N)C(=O)NC2CC2)cc1)C(N)=O | 4 |

System: not listed separately
Assay: Inhibition of Dengue virus NS2B-NS3 protease expressed in Escherichia coli BL 21 (DE3) using Abz-Nle-Lys-Arg-Arg-Ser-3-(NO2)Tyr as substrate after 15 mins
Conditions: not given

| Compound | IC50 [µM] |
| --- | --- |
| CCCC[C@H](NC(=O)[C@H](CCCCN)NC(=O)[C@H](CCCNC(=N)N)NC(=O)c1ccccc1)C(N)=O (Bz-Arg-Lys-[Nle]-NH2) | 13.3 |
| CCCC[C@H](NC(=O)[C@H](CCCCN)NC(=O)[C@H](CCCNC(=N)N)NC(=O)c1ccc(/C=C2\SC(=O)N(Cc3ccc(Cl)cc3)C2=O)cc1)C(N)=O | 3.2 |
| CCCC[C@H](NC(=O)[C@H](CCCCN)NC(=O)[C@H](CCCNC(=N)N)NC(=O)c1cccs1)C(N)=O | 14.1 |
| CCCC[C@H](NC(=O)[C@H](CCCCN)NC(=O)[C@H](CCCNC(=N)N)NC(=O)c1ccc(/C=C(\C#N)C(=O)NC2CC2)cc1)C(N)=O | 5.3 |

Biological target: Prothrombin (Homo sapiens) (UniProt P00734)
Assay: Inhibition of thrombin (unknown origin) using Boc-Val-Pro-Arg-AMC as substrate at 25 uM after 10 mins by continuous fluorimetric assay
Conditions: not given
Procedure, shortened: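 Thrombin (10 nM) preincubated 15 min with inhibitor (25 μM final) in 50 mM Tris-HCl pH 7.5, 150 mM NaCl, 0.05% Tween 20. Boc-Val-Pro-Arg-AMC then added to 50 μM (Km 16 μM). Fluorescence (ex 355 nm, em 460 nm) followed for 10 min as slope. Triplicate; percent inhibition versus no-inhibitor control.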

| Compound | inhibition |
| --- | --- |
| CCCC[C@H](NC(=O)[C@H](CCCCN)NC(=O)[C@H](CCCNC(=N)N)NC(=O)c1ccccc1)C(N)=O (Bz-Arg-Lys-[Nle]-NH2) | 5.5% |
| CCCC[C@H](NC(=O)[C@H](CCCN)NC(=O)[C@H](CCCNC(=N)N)NC(=O)c1ccc(/C=C2\SC(=O)N(Cc3ccccc3)C2=O)cc1)C(N)=O | 14.3% |
| CCCC[C@H](NC(=O)[C@H](CCCCN)NC(=O)[C@H](CCCNC(=N)N)NC(=O)c1ccc(/C=C2\SC(=O)N(Cc3ccc(Cl)cc3)C2=O)cc1)C(N)=O | 18% |
| CCCC[C@H](NC(=O)[C@H](CCCCN)NC(=O)[C@H](CCCNC(=N)N)NC(=O)c1cccs1)C(N)=O | inactive |
| CCCC[C@H](NC(=O)[C@H](CCCCN)NC(=O)[C@H](CCCNC(=N)N)NC(=O)c1ccc(/C=C(\C#N)C(=O)NC2CC2)cc1)C(N)=O | 13.4% |

System: West Nile virus
Assay: Inhibition of West Nile virus NS2B-NS3 protease expressed in Escherichia coli BL 21 (DE3) using Abz-Gly-Leu-Lys-Arg-Gly-Gly-3-(NO2)Tyr as substrate at 50 uM after 15 mins
Conditions: not given

| Compound | inhibition [%] |
| --- | --- |
| CCCC[C@H](NC(=O)[C@H](CCCCN)NC(=O)[C@H](CCCNC(=N)N)NC(=O)c1ccccc1)C(N)=O (Bz-Arg-Lys-[Nle]-NH2) | 7.7 |
| CCCC[C@H](NC(=O)[C@H](CCCN)NC(=O)[C@H](CCCNC(=N)N)NC(=O)c1ccc(/C=C2\SC(=O)N(Cc3ccccc3)C2=O)cc1)C(N)=O | 45 |
| CCCC[C@H](NC(=O)[C@H](CCCCN)NC(=O)[C@H](CCCNC(=N)N)NC(=O)c1ccc(/C=C2\SC(=O)N(Cc3ccc(Cl)cc3)C2=O)cc1)C(N)=O | 88.2 |
| CCCC[C@H](NC(=O)[C@H](CCCCN)NC(=O)[C@H](CCCNC(=N)N)NC(=O)c1cccs1)C(N)=O | 14.7 |
| CCCC[C@H](NC(=O)[C@H](CCCCN)NC(=O)[C@H](CCCNC(=N)N)NC(=O)c1ccc(/C=C(\C#N)C(=O)NC2CC2)cc1)C(N)=O | 28 |

System: Dengue virus
Assay: Inhibition of Dengue virus NS2B-NS3 protease expressed in Escherichia coli BL 21 (DE3) using Abz-Nle-Lys-Arg-Arg-Ser-3-(NO2)Tyr as substrate at 50 uM after 15 mins
Conditions: not given

| Compound | inhibition [%] |
| --- | --- |
| CCCC[C@H](NC(=O)[C@H](CCCCN)NC(=O)[C@H](CCCNC(=N)N)NC(=O)c1ccccc1)C(N)=O (Bz-Arg-Lys-[Nle]-NH2) | 68.1 |
| CCCC[C@H](NC(=O)[C@H](CCCN)NC(=O)[C@H](CCCNC(=N)N)NC(=O)c1ccc(/C=C2\SC(=O)N(Cc3ccccc3)C2=O)cc1)C(N)=O | 74.5 |
| CCCC[C@H](NC(=O)[C@H](CCCCN)NC(=O)[C@H](CCCNC(=N)N)NC(=O)c1ccc(/C=C2\SC(=O)N(Cc3ccc(Cl)cc3)C2=O)cc1)C(N)=O | 99.4 |
| CCCC[C@H](NC(=O)[C@H](CCCCN)NC(=O)[C@H](CCCNC(=N)N)NC(=O)c1cccs1)C(N)=O | 71.1 |
| CCCC[C@H](NC(=O)[C@H](CCCCN)NC(=O)[C@H](CCCNC(=N)N)NC(=O)c1ccc(/C=C(\C#N)C(=O)NC2CC2)cc1)C(N)=O | 88.5 |
